{"source": "ChEMBL document CHEMBL5303300", "about": "“EUbOPEN Chemogenomics Library - Multiplex” (2023)", "tested_on": "U2OS", "experiment": "Multiplex assay against U2OS", "type": "toxicity, cell-based", "conditions": "human, number of replicates 2", "how_it_was_run": "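On a CQ1 microscope at 37°C and 5% CO2, live cells were imaged after compound addition. They had been stained at seeding with Hoechst33342, BioTracker Green Microtubule Cytoskeleton Dye, MitoTracker Red and Annexin V Alexa Fluor 680. CellPathfinder machine-learning gating assigned cells to Hoechst high-intensity objects or normal cells, normal cells to healthy, pyknosed or fragmented nuclei, and pyknosed cells to mitotic or apoptotic. Tubulin, mitochondrial-mass and membrane-permeability phenotypes are per cents of healthy-nucleus cells.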", "key": {"[1]": {"conditions": "12 h, 1 µM, compound concentration 1 uM"}, "[2]": {"conditions": "12 h, 10 µM, compound concentration 10 uM"}, "[3]": {"conditions": "24 h, 1 µM, compound concentration 1 uM"}, "[4]": {"conditions": "24 h, 10 µM, compound concentration 10 uM"}, "[5]": {"conditions": "48 h, 1 µM, compound concentration 1 uM"}, "[6]": {"conditions": "48 h, 10 µM, compound concentration 10 uM"}}, "note": "Values joined by “and” are separate entries in the source; they are usually repeats but may differ in a detail not shown here. Equal values may be shown once.", "data": [{"smiles": "CN(C)CC#Cc1ccc2[nH]c3c(c2c1)-c1nc(N)ncc1CCC3", "values": [{"measurement": "Population Apoptotic (%)", "setting": "[1]", "result": "100% and 38%"}, {"measurement": "Population Fragmented Nuclei (%)", "setting": "[1]", "result": "30% and 13%"}, {"measurement": "Population Healthy Nuclei (%)", "setting": "[1]", "result": "61% and 68%"}, {"measurement": "Population Hoechst High Intensity Objects (%)", "setting": "[1]", "result": "3% and 0%"}, {"measurement": "Population Membrane Permeable-Phenotype (%)", "setting": "[1]", "result": "5% and 1%"}, {"measurement": "Population Mitochondria Different-Phenotype (%)", "setting": "[1]", "result": "2% and 1%"}, {"measurement": "Population Normal (%)", "setting": "[1]", "result": "96% and 99%"}, {"measurement": "Population Pyknosed Nuclei (%)", "setting": "[1]", "result": "7% and 17%"}, {"measurement": "Population Tubulin-Different-Phenotype (%)", "setting": "[1]", "result": "61% and 84%"}, {"measurement": "Population Apoptotic (%)", "setting": "[2]", "result": "50% and 17%"}, {"measurement": "Population Healthy Nuclei (%)", "setting": "[2]", "result": "33% and 56%"}, {"measurement": "Population Hoechst High Intensity Objects (%)", "setting": "[2]", "result": 0, "unit": "%"}, {"measurement": "Population Membrane Permeable-Phenotype (%)", "setting": "[2]", "result": "10% and 5%"}, {"measurement": "Population Mitochondria Different-Phenotype (%)", "setting": "[2]", "result": "0% and 4%"}, {"measurement": "Population Mitotic Cells (%)", "setting": "[2]", "result": "50% and 82%"}, {"measurement": "Population Normal (%)", "setting": "[2]", "result": "100% and 99%"}, {"measurement": "Population Tubulin-Different-Phenotype (%)", "setting": "[2]", "result": "20% and 47%"}, {"measurement": "Population Apoptotic (%)", "setting": "[3]", "result": "75% and 53%"}, {"measurement": "Population Fragmented Nuclei (%)", "setting": "[3]", "result": "30% and 17%"}, {"measurement": "Population Healthy Nuclei (%)", "setting": "[3]", "result": "57% and 58%"}, {"measurement": "Population Hoechst High Intensity Objects (%)", "setting": "[3]", "result": "1% and 0%"}, {"measurement": "Population Membrane Permeable-Phenotype (%)", "setting": "[3]", "result": "0% and 3%"}, {"measurement": "Population Mitochondria Different-Phenotype (%)", "setting": "[3]", "result": "0% and 1%"}, {"measurement": "Population Mitotic Cells (%)", "setting": "[3]", "result": "25% and 46%"}, {"measurement": "Population Normal (%)", "setting": "[3]", "result": "98% and 99%"}, {"measurement": "Population Pyknosed Nuclei (%)", "setting": "[3]", "result": "12% and 23%"}, {"measurement": "Population Tubulin-Different-Phenotype (%)", "setting": "[3]", "result": "58% and 82%"}, {"measurement": "Population Apoptotic (%)", "setting": "[4]", "result": "66% and 24%"}, {"measurement": "Population Healthy Nuclei (%)", "setting": "[4]", "result": "31% and 39%"}, {"measurement": "Population Hoechst High Intensity Objects (%)", "setting": "[4]", "result": 0, "unit": "%"}, {"measurement": "Population Membrane Permeable-Phenotype (%)", "setting": "[4]", "result": "27% and 15%"}, {"measurement": "Population Mitochondria Different-Phenotype (%)", "setting": "[4]", "result": "9% and 4%"}, {"measurement": "Population Mitotic Cells (%)", "setting": "[4]", "result": "33% and 75%"}, {"measurement": "Population Normal (%)", "setting": "[4]", "result": "100% and 99%"}, {"measurement": "Population Tubulin-Different-Phenotype (%)", "setting": "[4]", "result": "45% and 49%"}, {"measurement": "Population Apoptotic (%)", "setting": "[5]", "result": "45% and 69%"}, {"measurement": "Population Fragmented Nuclei (%)", "setting": "[5]", "result": "37% and 13%"}, {"measurement": "Population Healthy Nuclei (%)", "setting": "[5]", "result": "52% and 69%"}, {"measurement": "Population Hoechst High Intensity Objects (%)", "setting": "[5]", "result": 0, "unit": "%"}, {"measurement": "Population Membrane Permeable-Phenotype (%)", "setting": "[5]", "result": "7% and 3%"}, {"measurement": "Population Mitochondria Different-Phenotype (%)", "setting": "[5]", "result": "5% and 0%"}, {"measurement": "Population Mitotic Cells (%)", "setting": "[5]", "result": "54% and 30%"}, {"measurement": "Population Normal (%)", "setting": "[5]", "result": "99% and 100%"}, {"measurement": "Population Pyknosed Nuclei (%)", "setting": "[5]", "result": "11% and 17%"}, {"measurement": "Population Tubulin-Different-Phenotype (%)", "setting": "[5]", "result": "67% and 77%"}, {"measurement": "Population Apoptotic (%)", "setting": "[6]", "result": 50, "unit": "%"}, {"measurement": "Population Healthy Nuclei (%)", "setting": "[6]", "result": "19% and 48%"}, {"measurement": "Population Hoechst High Intensity Objects (%)", "setting": "[6]", "result": 0, "unit": "%"}, {"measurement": "Population Membrane Permeable-Phenotype (%)", "setting": "[6]", "result": "20% and 28%"}, {"measurement": "Population Mitochondria Different-Phenotype (%)", "setting": "[6]", "result": "0% and 2%"}, {"measurement": "Population Mitotic Cells (%)", "setting": "[6]", "result": "50% and 49%"}, {"measurement": "Population Normal (%)", "setting": "[6]", "result": "100% and 99%"}, {"measurement": "Population Tubulin-Different-Phenotype (%)", "setting": "[6]", "result": "20% and 45%"}]}, {"smiles": "CCn1ccc(Nc2ncc3c(n2)-c2c(nn(C)c2-c2ccc(-c4cnn(C)c4)cc2Cl)CC3)n1", "values": [{"measurement": "Population Apoptotic (%)", "setting": "[1]", "result": "62% and 57%"}, {"measurement": "Population Fragmented Nuclei (%)", "setting": "[1]", "result": "5% and 15%"}, {"measurement": "Population Healthy Nuclei (%)", "setting": "[1]", "result": "83% and 63%"}, {"measurement": "Population Hoechst High Intensity Objects (%)", "setting": "[1]", "result": 0, "unit": "%"}, {"measurement": "Population Mitochondria Different-Phenotype (%)", "setting": "[1]", "result": "1% and 9%"}, {"measurement": "Population Mitotic Cells (%)", "setting": "[1]", "result": "37% and 42%"}, {"measurement": "Population Normal (%)", "setting": "[1]", "result": 100, "unit": "%"}, {"measurement": "Population Pyknosed Nuclei (%)", "setting": "[1]", "result": "11% and 21%"}, {"measurement": "Population Tubulin-Different-Phenotype (%)", "setting": "[1]", "result": "78% and 47%"}, {"measurement": "Population Apoptotic (%)", "setting": "[2]", "result": "62% and 66%"}, {"measurement": "Population Fragmented Nuclei (%)", "setting": "[2]", "result": "3% and 4%"}, {"measurement": "Population Healthy Nuclei (%)", "setting": "[2]", "result": "71% and 83%"}, {"measurement": "Population Hoechst High Intensity Objects (%)", "setting": "[2]", "result": 0, "unit": "%"}, {"measurement": "Population Membrane Permeable-Phenotype (%)", "setting": "[2]", "result": "13% and 4%"}, {"measurement": "Population Mitochondria Different-Phenotype (%)", "setting": "[2]", "result": "8% and 4%"}, {"measurement": "Population Mitotic Cells (%)", "setting": "[2]", "result": "37% and 33%"}, {"measurement": "Population Normal (%)", "setting": "[2]", "result": 100, "unit": "%"}, {"measurement": "Population Pyknosed Nuclei (%)", "setting": "[2]", "result": "25% and 11%"}, {"measurement": "Population Tubulin-Different-Phenotype (%)", "setting": "[2]", "result": "39% and 29%"}, {"measurement": "Population Apoptotic (%)", "setting": "[3]", "result": "70% and 62%"}, {"measurement": "Population Healthy Nuclei (%)", "setting": "[3]", "result": "85% and 64%"}, {"measurement": "Population Hoechst High Intensity Objects (%)", "setting": "[3]", "result": 0, "unit": "%"}, {"measurement": "Population Mitochondria Different-Phenotype (%)", "setting": "[3]", "result": "1% and 6%"}, {"measurement": "Population Mitotic Cells (%)", "setting": "[3]", "result": "29% and 37%"}, {"measurement": "Population Normal (%)", "setting": "[3]", "result": "99% and 100%"}, {"measurement": "Population Pyknosed Nuclei (%)", "setting": "[3]", "result": "9% and 17%"}, {"measurement": "Population Tubulin-Different-Phenotype (%)", "setting": "[3]", "result": "76% and 37%"}, {"measurement": "Population Apoptotic (%)", "setting": "[4]", "result": "83% and 63%"}, {"measurement": "Population Fragmented Nuclei (%)", "setting": "[4]", "result": "8% and 5%"}, {"measurement": "Population Healthy Nuclei (%)", "setting": "[4]", "result": "75% and 82%"}, {"measurement": "Population Hoechst High Intensity Objects (%)", "setting": "[4]", "result": 0, "unit": "%"}, {"measurement": "Population Membrane Permeable-Phenotype (%)", "setting": "[4]", "result": "7% and 2%"}, {"measurement": "Population Mitochondria Different-Phenotype (%)", "setting": "[4]", "result": "18% and 6%"}, {"measurement": "Population Mitotic Cells (%)", "setting": "[4]", "result": "16% and 36%"}, {"measurement": "Population Normal (%)", "setting": "[4]", "result": 100, "unit": "%"}, {"measurement": "Population Pyknosed Nuclei (%)", "setting": "[4]", "result": "16% and 11%"}, {"measurement": "Population Tubulin-Different-Phenotype (%)", "setting": "[4]", "result": "44% and 29%"}, {"measurement": "Population Apoptotic (%)", "setting": "[5]", "result": "63% and 100%"}, {"measurement": "Population Healthy Nuclei (%)", "setting": "[5]", "result": "89% and 77%"}, {"measurement": "Population Hoechst High Intensity Objects (%)", "setting": "[5]", "result": 0, "unit": "%"}, {"measurement": "Population Membrane Permeable-Phenotype (%)", "setting": "[5]", "result": "1% and 8%"}, {"measurement": "Population Mitochondria Different-Phenotype (%)", "setting": "[5]", "result": "0% and 4%"}, {"measurement": "Population Normal (%)", "setting": "[5]", "result": 100, "unit": "%"}, {"measurement": "Population Pyknosed Nuclei (%)", "setting": "[5]", "result": "7% and 9%"}, {"measurement": "Population Tubulin-Different-Phenotype (%)", "setting": "[5]", "result": "81% and 40%"}, {"measurement": "Population Apoptotic (%)", "setting": "[6]", "result": "68% and 75%"}, {"measurement": "Population Fragmented Nuclei (%)", "setting": "[6]", "result": "8% and 3%"}, {"measurement": "Population Healthy Nuclei (%)", "setting": "[6]", "result": "55% and 80%"}, {"measurement": "Population Hoechst High Intensity Objects (%)", "setting": "[6]", "result": 0, "unit": "%"}, {"measurement": "Population Membrane Permeable-Phenotype (%)", "setting": "[6]", "result": "4% and 3%"}, {"measurement": "Population Mitochondria Different-Phenotype (%)", "setting": "[6]", "result": "12% and 4%"}, {"measurement": "Population Mitotic Cells (%)", "setting": "[6]", "result": "31% and 25%"}, {"measurement": "Population Normal (%)", "setting": "[6]", "result": "100% and 99%"}, {"measurement": "Population Pyknosed Nuclei (%)", "setting": "[6]", "result": "35% and 16%"}, {"measurement": "Population Tubulin-Different-Phenotype (%)", "setting": "[6]", "result": "44% and 35%"}]}]}
